TRPC4 PAM = allosterically enhances the mouse TRPC4 cation channel; B-score at 10 µM; AID 2227; 310,000 tested, 0.42% active; HEK293 TRPC4beta/mu-opioid, DAMGO EC20, Fluo-4 Ca2+ flux; stronger effect = higher value;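 active means B-score of calcium response area above 5 SD of library B-scores, with initial fluorescence ratio within 5 SD of library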;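 further: B-score of integrated fluorescence ratio over time as area under calcium response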
TRPC4 block = blocks the mouse TRPC4 cation channel; HEK293 TRPC4beta/mu-opioid, DAMGO-evoked Fluo4 calcium flux; stronger effect = lower value; B-score at 10 µM; 300,000 tested, 0.39% active;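 active means B-score over 3 SD under the library average, no early fluorescence shift, positive overall ratio signal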
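Assay system: HEK293 cells with stable TRPC4beta plus mu-opioid receptor expression. Dosing: single dose. Measured by: Fluo4 Ca2+ flux fluorescence. Also added: DAMGO in two steps, submaximal then maximal. Read-out: B score from integrated Fluo4 fluorescence ratio.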
TRPC4 act = TRPC4 (mouse) channel activation. 310,000 tested, 0.49% active. Q9QUQ5. AID 2237. B-score at 10 µM. HEK293 TRPC4beta/mu-opioid, Fluo4 calcium fluorescence; stronger effect = higher value;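 active means B-score above 5 SD of library B-scores, and initial fluorescence ratio not above library mean plus 5 SD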;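 further: positive B-score marks a calcium rise read as TRPC4 activation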
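Assay system – TRPC4beta and mu-opioid receptor HEK293 stable cells · Measured by – Fluo4 fluorescence, kinetic · Schedule – dye loading 45 min room temperature, 110 s kinetic read · Read-out – B-scored integrated calcium fluorescence ratio · Controls – buffer and maximal DAMGO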
CR mimetic SO = caloric restriction mimetics inhibiting age-related superoxide in yeast; S. cerevisiae aged cells, superoxide DHE fluorescence; stronger effect = lower value; superoxide response (% of plate mean), % at 10 µM; 330,000 tested, 0.18% active; AID 2690;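 active means superoxide response under a set limit, about three screen SD below normal, cut at about 65% in these data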;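 further: yeast aged for seven days with compound at 30 °C before DHE staining; 100% = average MFI of all compound-treated wells on the plate with controls excluded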
TRPC6 inhibitor = mouse TRPC6 channel inhibition | B-score at 10 µM | HEK293-TRPC6, membrane potential dye, ACh-evoked depolarization; stronger effect = lower value | AID 2553 | Q61143 | 310,000 tested, 1.1% active;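 active means B-score under library mean minus 3 SD, initial fluorescence not abnormally high, positive integrated signal ratio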;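 further: B-score derived from integrated fluorescence ratio over the kinetic read; more negative B-score means stronger inhibition of depolarization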
Target sequence (Q61143 whole entry, looked up): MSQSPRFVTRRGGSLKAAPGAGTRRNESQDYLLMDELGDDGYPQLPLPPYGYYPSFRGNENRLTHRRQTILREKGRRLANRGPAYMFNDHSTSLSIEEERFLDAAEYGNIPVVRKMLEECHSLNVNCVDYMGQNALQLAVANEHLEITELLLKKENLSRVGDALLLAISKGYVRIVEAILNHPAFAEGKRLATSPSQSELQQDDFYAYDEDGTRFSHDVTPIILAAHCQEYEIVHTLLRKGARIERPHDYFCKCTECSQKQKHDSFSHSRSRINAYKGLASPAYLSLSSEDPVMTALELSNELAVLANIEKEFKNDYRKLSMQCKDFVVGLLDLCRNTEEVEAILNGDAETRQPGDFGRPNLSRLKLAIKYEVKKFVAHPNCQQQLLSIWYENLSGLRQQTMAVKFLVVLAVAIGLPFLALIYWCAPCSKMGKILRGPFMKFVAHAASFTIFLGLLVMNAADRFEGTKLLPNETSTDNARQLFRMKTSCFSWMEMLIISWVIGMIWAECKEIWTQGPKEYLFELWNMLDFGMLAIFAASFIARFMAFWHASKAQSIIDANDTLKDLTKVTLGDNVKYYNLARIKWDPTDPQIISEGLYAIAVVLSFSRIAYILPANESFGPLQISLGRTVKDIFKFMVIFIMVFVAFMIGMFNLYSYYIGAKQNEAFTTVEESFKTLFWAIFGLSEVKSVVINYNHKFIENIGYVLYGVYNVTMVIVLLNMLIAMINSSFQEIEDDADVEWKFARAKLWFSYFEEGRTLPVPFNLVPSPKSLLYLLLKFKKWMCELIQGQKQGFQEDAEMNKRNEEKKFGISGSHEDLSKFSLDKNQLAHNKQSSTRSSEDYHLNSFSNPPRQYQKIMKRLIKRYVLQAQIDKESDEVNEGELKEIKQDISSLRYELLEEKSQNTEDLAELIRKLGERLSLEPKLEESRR
TRPC6 act = mouse TRPC6 channel activation. 310,000 tested, 0.13% active. Q61143. B-score at 10 µM. HEK293-TRPC6 membrane potential dye fluorescence; stronger effect = higher value;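 active means B-score of the integrated fluorescence ratio above library mean plus 3 SD, and starting fluorescence ratio within library mean plus 5 SD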;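 further: higher score means more depolarization so channel activation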
TRPC4 sel inh 2 = second check of whether TRPC6 inhibitors also affect mouse TRPC4 | 920 tested, 42% active | shares compounds with TRPC6 inhibitor | inhibition, % at 10 µM | HEK293 TRPC4/MOR, membrane potential dye fluorescence; channel activated by saturating DAMGO dose | AID 2776;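 active means compounds whose fluorescence signal differed from control wells by over 3 SD, either direction, in both duplicate plates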
TRPC4 spec = mouse TRPC4 off-target activity of TRPC6 inhibitors | HEK293 TRPC4/mu-opioid, membrane potential fluorescence | 920 tested, 61% active | AID 2777 | activity change, negative = inhibition, % at 10 µM | shares compounds with TRPC6 inhibitor;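 active means rise or fall in signal beyond 3 SD of buffer-only wells in both replicate plates, either sign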;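 further: integrated kinetic ratio of fluorescence range over baseline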
HEK293 MPD ctr 2-1 = second check of TRPC6 inhibitor effects in parental HEK293 cells | shares compounds with TRPC6 inhibitor | parental HEK293 membrane potential dye fluorescence; maximal acetylcholine challenge after compound addition | signal change vs control, % at 10 µM | 920 tested, 31% active;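 active means membrane potential signal moving either way by over 3 SD of the maximum-effect control, in both duplicate plates, meaning non-specific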
HEK293 MPD ctr-1 = parental HEK293 nonspecific activity of TRPC6 inhibitors | shares compounds with TRPC6 inhibitor | parental HEK293 membrane potential dye fluorescence | membrane potential signal change, % at 10 µM | 920 tested, 60% active | AID 2780;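 active means membrane potential signal shifting up or down by more than 3 SD of buffer-only wells, on both duplicate plates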
HEK293 MPD ctr-2 = checks TRPC6 modulator effects in parental HEK293 cells; membrane potential dye fluorescence; membrane potential signal change, % at 10 µM; shares compounds with TRPC6 inhibitor; 2,400 tested, 51% active;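 active means membrane potential signal moves up or down beyond 5 SD from buffer-only wells, on both duplicate plates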
HEK293 MPD ctr 2-2 = parental HEK293 nonspecific activity of TRPC6 modulators, second screen; AID 488926; 2,400 tested, 14% active; shares compounds with TRPC6 inhibitor; membrane potential dye fluorescence; after compound, maximal acetylcholine stimulation; inhibition, % at 10 µM;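 active means membrane potential signal drops by more than 5 SD from the mean control signal, in both duplicate plates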;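 further: plate controls were acetylcholine ECmax control wells for no effect and buffer only wells for full effect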
TRPC4 ctr mod = selectivity of TRPC6 modulators against mouse TRPC4 | percent change from control (negative = decrease, positive = increase), % at 10 µM | AID 488927 | HEK293 TRPC4/mu-opioid, membrane potential fluorescence | shares compounds with TRPC6 inhibitor | 2,400 tested, 69% active;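 active means membrane potential signal moved up or down beyond 5 SD of buffer control wells, in both duplicate plates, actives on both sides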;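 further: plate controls were assay buffer wells for no effect and DAMGO maximal-effect wells for full effect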
TRPC4 ctr inh 2 = mouse TRPC4 off-target activity of TRPC6 modulators, second screen | HEK293 TRPC4/mu-opioid, membrane potential dye fluorescence; stimulated with maximal-effect DAMGO | shares compounds with TRPC6 inhibitor | 2,400 tested, 55% active | inhibition, % at 10 µM;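 active means drop in membrane potential signal beyond 5 SD of the control wells in both duplicate plates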;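 further: TRPC4 counter screen for TRPC6 hits run under conditions tuned for TRPC6 not TRPC4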
TRPC6 inh conf = confirmation of mouse TRPC6 inhibitors; shares compounds with TRPC6 inhibitor; HEK293-TRPC6, membrane potential dye, ACh-evoked depolarization; inhibition, % at 10 µM; 3,300 tested, 43% active;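 active means fluorescence ratio falls more than 5 SD below the full-stimulation control mean, in both duplicate runs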;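 further: integrated fluorescence ratio of peak minus minimum over baseline after agonist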
TRPC6 act confirm = confirmation of mouse TRPC6 activators; HEK293-TRPC6 membrane potential dye fluorescence, FDSS; AID 488961; 2,800 tested, 11% active; shares compounds with TRPC6 inhibitor; activation, % at 10 µM;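 active means ratio signal rise beyond 5 SD above unstimulated control wells' mean, seen in both duplicate runs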;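 further: plate controls were buffer EC0 wells for no effect and acetylcholine ECmax response for full effect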
* marks the source's active call; other numbers are inactive results. Only some compounds are listed: those with a hit (about 2.3% of all), similar ones and a draw of the others.

COC(=O)CN1C(=O)[C@H]2[C@@H](c3ccc(C)o3)N3C(=O)CN(CCO)C(=O)[C@@]3(C)[C@H]2C1=O was read as TRPC4 PAM inactive, TRPC4 block inactive, TRPC4 act inactive, CR mimetic SO 98, TRPC6 inhibitor inactive and TRPC6 act inactive.
CC(C)c1ccc(NC2CCCN(C(=O)c3cnc4ccccn4c3=O)C2)cc1 (stereo not given) was read as TRPC4 PAM inactive, TRPC4 block inactive, TRPC4 act inactive, CR mimetic SO 99, TRPC6 inhibitor -7*, TRPC6 act inactive, TRPC4 sel inh 2 inactive, TRPC4 spec inactive, HEK293 MPD ctr 2-1 inactive, HEK293 MPD ctr-1 inactive, TRPC6 inh conf inactive and TRPC6 act confirm inactive.
Screening Nc1nc(N2CCN(c3ccccn3)CC2)nc2ccccc12 returned TRPC4 PAM inactive, TRPC4 block inactive, TRPC4 act inactive, CR mimetic SO 84, TRPC6 inhibitor -6.9*, TRPC6 act inactive, TRPC4 sel inh 2 49%*, TRPC4 spec -19%*, HEK293 MPD ctr 2-1 inactive, HEK293 MPD ctr-1 -232%*, TRPC6 inh conf 62%* and TRPC6 act confirm inactive.
`Cc1ccc(-c2nc(C(=O)NCCCN3CCOCC3)cc3c2[nH]c2ccccc23)cc1` gave TRPC4 PAM inactive, TRPC4 block inactive, TRPC4 act inactive, CR mimetic SO 121, TRPC6 inhibitor -6.6*, TRPC6 act inactive, TRPC4 sel inh 2 58%*, TRPC4 spec -16%*, HEK293 MPD ctr 2-1 inactive, HEK293 MPD ctr-1 -166%*, TRPC6 inh conf inactive and TRPC6 act confirm inactive.
For COc1ccc(CNCc2ccncc2)cc1OC the results were TRPC4 PAM inactive, TRPC4 block inactive, TRPC4 act inactive, CR mimetic SO 93, TRPC6 inhibitor inactive and TRPC6 act inactive.
`COc1ccc(CN2CCN(Cc3cccc(Oc4ccccc4)c3)CC2)c(OC)c1OC` gave TRPC4 PAM inactive, TRPC4 block inactive, TRPC4 act inactive, CR mimetic SO 101, TRPC6 inhibitor inactive and TRPC6 act inactive.
N=c1c2c(-c3ccccc3)c(-c3ccccc3)n(Cc3ccco3)c2ncn1CCN1CCOCC1 was read as TRPC4 PAM inactive, TRPC4 block inactive, TRPC4 act inactive, CR mimetic SO 99, TRPC6 inhibitor -9.9*, TRPC6 act inactive, TRPC4 sel inh 2 40%*, TRPC4 spec 3.4%*, HEK293 MPD ctr 2-1 208%*, HEK293 MPD ctr-1 8.2%*, TRPC6 inh conf inactive and TRPC6 act confirm inactive.
CN1CCN(Cc2cccc3ncccc23)CC1CCO (stereo not given) was read as TRPC4 PAM inactive, TRPC4 block inactive, TRPC4 act inactive, CR mimetic SO 102, TRPC6 inhibitor inactive and TRPC6 act inactive.
CCN(C(=O)COC(=O)c1cc(-c2ccccc2)nc2c1c(C)nn2-c1ccccc1)C1CCS(=O)(=O)C1 (stereo not given) was read as TRPC4 PAM inactive, TRPC4 block inactive, TRPC4 act inactive, CR mimetic SO 103, TRPC6 inhibitor inactive and TRPC6 act inactive.
For CCOc1ccc(S(=O)(=O)Nc2cc(Cl)ccc2O)cc1 the results were TRPC4 PAM inactive, TRPC4 block inactive, TRPC4 act inactive, CR mimetic SO 112, TRPC6 inhibitor -5.3*, TRPC6 act inactive, HEK293 MPD ctr-2 inactive, HEK293 MPD ctr 2-2 inactive, TRPC4 ctr mod -16%*, TRPC4 ctr inh 2 inactive, TRPC6 inh conf inactive and TRPC6 act confirm inactive.
NC(=O)c1nsc(C(=O)N(Cc2ccco2)C(C(=O)NCC2CCCO2)c2ccc(O)cc2)c1N (stereo not given) was read as TRPC4 PAM inactive, TRPC4 block inactive, TRPC4 act inactive, CR mimetic SO 91, TRPC6 inhibitor inactive and TRPC6 act inactive.
Screening CCOC(=O)c1cnc2ccc(C(=O)OC)cc2c1Nc1ccc(C(=O)O)cc1 returned TRPC4 PAM inactive, TRPC4 block inactive, TRPC4 act inactive, CR mimetic SO 105, TRPC6 inhibitor -5.2*, TRPC6 act inactive, HEK293 MPD ctr-2 -248%*, HEK293 MPD ctr 2-2 inactive, TRPC4 ctr mod -37%*, TRPC4 ctr inh 2 43%*, TRPC6 inh conf inactive and TRPC6 act confirm inactive.
Screening CCN(CC)CCCCNc1ncc2cc(-c3cc(OC)cc(OC)c3)c(NC(=O)NC(C)(C)C)nc2n1 returned TRPC4 PAM inactive, TRPC4 block inactive, TRPC4 act inactive, CR mimetic SO 109, TRPC6 inhibitor -5.5*, TRPC6 act inactive, HEK293 MPD ctr-2 inactive, HEK293 MPD ctr 2-2 inactive, TRPC4 ctr mod inactive, TRPC4 ctr inh 2 43%*, TRPC6 inh conf 54%* and TRPC6 act confirm inactive.
O=C(CCS(=O)(=O)c1ccccc1)Nc1ccc2c(c1)OCO2 was read as TRPC4 PAM inactive, TRPC4 block inactive, TRPC4 act inactive, CR mimetic SO 100, TRPC6 inhibitor inactive and TRPC6 act inactive.

From PubChem
